The nature of data set [1]: Effect on growth of Francisella philomiragia ATCC 25015 after 48 hrs. Summed up: (§1)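 Cultures grown 24 h were diluted to 5 × 10^5 CFU/mL in CAMHB with 2% IsoVitaleX (F. philomiragia) or TSB-C (F. novicida). Compound came from a 100 mM DMSO stock, starting at 200 µM, in twofold serial dilutions over 12 wells. Plates were incubated stationary at 37°C for 48 h. MIC was the lowest concentration with no bacterial growth.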

A short description of data set [2]: Potentiation of streptomycin-induced antibacterial activity against Francisella philomiragia ATCC 25015 assessed as MIC of streptomycin at 50 uM after 48 hrs (reference value: 4 ug/ml). Particulars: ATCC 25015, 48 h. Type of data set: functional. Summed up: (§2)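 Inocula were 5 × 10^5 CFU/mL in CAMHB with 2% IsoVitaleX (F. philomiragia) or TSB-C (F. novicida). Adjuvant from a 100 mM DMSO stock was held at one fixed concentration; the control had no adjuvant. Antibiotic started at 2–2,048 µg/mL in twofold serial dilutions. Incubation was stationary at 37°C for 48 h. Antibiotic MIC was the lowest concentration with no growth, compared with and without adjuvant.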

Data set [3] in a line: Potentiation of gentamicin-induced antibacterial activity against Francisella philomiragia ATCC 25015 assessed as MIC of gentamicin at 50 uM after 48 hrs (reference value: 0.5 ug/ml). The data set is classed as functional. The note with it: ATCC 25015, 48 h. Summed up: as §2
A short description of data set [4]: Potentiation of azithromycin-induced antibacterial activity against Francisella philomiragia ATCC 25015 assessed as MIC of azithromycin at 50 uM after 48 hrs (reference value: 4 ug/ml). The data set is classed as functional. Particulars: ATCC 25015, 48 h. The method in brief:
as §2

The nature of data set [5]: microbe, parasite or virus in culture. Type of data set: functional. Particulars: Francisella philomiragia, ATCC 25015, 48 h.
The nature of data set [6]: Potentiation of colistin-induced antibacterial activity against Francisella philomiragia ATCC 25015 assessed as MIC of colistin at 50 uM after 48 hrs (reference value: 256 ug/ml). The data set is classed as functional. Particulars: ATCC 25015, 48 h. Summed up:
as §2

Data set [7] is described as follows: Effect on growth of Francisella novicida U112 after 48 hrs. Particulars: francisella tularensis subsp. novicida u112, 48 h. Summed up:
as §1

The nature of data set [8]: Potentiation of gentamicin-induced antibacterial activity against Francisella novicida U112 assessed as MIC of gentamicin at 50 uM after 48 hrs (reference value: 1 ug/ml). The data set is classed as functional, Francisella tularensis subsp. novicida U112. Particulars: Francisella tularensis. The method in brief: as §2
A short description of data set [9]: Potentiation of azithromycin-induced antibacterial activity against Francisella novicida U112 assessed as MIC of azithromycin at 50 uM after 48 hrs (reference value: 2 ug/ml). The data set is classed as functional, Francisella tularensis subsp. novicida U112. Particulars: Francisella tularensis. Summed up:
as §2

Data set [10] is described as follows: microbe, parasite or virus in culture. Type of data set: functional, Francisella tularensis subsp. novicida U112. The note with it: Francisella tularensis, 48 h.
Data set [11] in a line: Potentiation of azithromycin-induced antibacterial activity against Francisella philomiragia ATCC 25015 assessed as reduction of azithromycin MIC at 50 uM after 48 hrs relative to control. Type of data set: functional. Summed up: as §2
The subject of data set [12] is Francisella tularensis subsp. novicida U112. In words: Potentiation of azithromycin-induced antibacterial activity against Francisella novicida U112 assessed as reduction of azithromycin MIC at 50 uM after 48 hrs relative to control. Type of data set: functional. Summed up:
as §2

Data set [13] can be described thus: Potentiation of FR900098-induced antibacterial activity against Francisella philomiragia ATCC 25015 assessed as reduction of FR900098 MIC at 50 uM after 48 hrs relative to control. The data set is classed as functional. The method in brief: as §2
Data set [14] is described as follows: Potentiation of gentamicin-induced antibacterial activity against Francisella philomiragia ATCC 25015 assessed as reduction of gentamicin MIC at 50 uM after 48 hrs relative to control. Type of data set: functional. Summed up:
as §2

Data set [15] in a line: Potentiation of streptomycin-induced antibacterial activity against Francisella philomiragia ATCC 25015 assessed as reduction of streptomycin MIC at 50 uM after 48 hrs relative to control. Type of data set: functional. Summed up:
as §2

A short description of data set [16]: Effect on growth of Francisella philomiragia ATCC 25015 assessed as growth delay at 50 uM after 8 to 12 hrs by time kill assay. The method in brief:
(§3)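 F. philomiragia from 24 h CAMHB/2% IsoVitaleX cultures was inoculated to 5 × 10^5 CFU/mL, with compound or as an untreated control. Tubes were shaken at 37°C. Samples taken at 8, 12, 16, 20 and 24 h were serially diluted and plated on cysteine heart agar with 5% rabbit blood. Plates were incubated at 37°C for 24–36 h, and CFU were counted.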

A short description of data set [17]: Effect on growth of Francisella philomiragia ATCC 25015 at 50 uM after 16 hrs by time kill assay. The method in brief: as §3
Data set [18] is described as follows: Potentiation of colistin-induced antibacterial activity against Francisella novicida U112 assessed as reduction of colistin MIC at 50 uM after 48 hrs relative to control. The data set is classed as functional, Francisella tularensis subsp. novicida U112. The method in brief:
as §2

The nature of data set [19]: Potentiation of colistin-induced antibacterial activity against Francisella novicida U112 assessed as reduction of colistin MIC at 100 uM after 48 hrs. Type of data set: functional, Francisella tularensis subsp. novicida U112. Summed up: as §2
Data set [20] can be described thus: Potentiation of colistin-induced antibacterial activity against Francisella philomiragia ATCC 25015 assessed as reduction of colistin MIC at 50 uM after 48 hrs relative to control. Type of data set: functional. Summed up:
as §2

≈ marks a conversion by molar mass, not a printed value. Calls of active or inactive are those of the source. The rule behind the calls is not given here.

Experimental findings from ChEMBL document CHEMBL3792321, “Potentiation of Francisella Resistance to Conventional Antibiotics through Small Molecule Adjuvants” (Medchemcomm, 2016) are described below.

`CCSC(=O)N1CCc2ccccc21`: the MIC in data set [1] is above 200 µM; in data set [2], 4 µg/mL; in data set [3], 0.5 µg/mL; in [4], 0.5 µg/mL; in [5], 1020 µg/mL (≈ 4.94 mM); in [6], 256 µg/mL. Also, the MIC was above 200 µg/mL in data set [7], 4 µg/mL in [8], 0.125 µg/mL in data set [9] and 1020 µg/mL (≈ 4.94 mM) in data set [10]. Further, in data set [11], the “fold change (FC)” value turned out to be 8. For the same compound, the result in data set [12] was Active.

As for `CCCCCc1ccc(C2=NCCO2)cc1`, the MIC in data set [1] is 200 µM (≈ 43.5 µg/mL); in data set [2], 8 µg/mL; in data set [3], 1 µg/mL; in [4], 2 µg/mL; in [5], below 64 µg/mL; in data set [6], 512 µg/mL. Also, in data set [13], the “fold change (FC)” value turned out to be 16.

As for `Cc1cc2nc(N)[nH]c2cc1C`, the MIC in data set [1] is above 200 µM; in data set [2] it was 1 µg/mL; in data set [3], 0.125 µg/mL; in data set [4] it was 4 µg/mL; in [5], 1020 µg/mL (≈ 6.35 mM); in [6], 32 µg/mL. Besides, the MIC in data set [7] was above 200 µg/mL; in data set [8], 1 µg/mL; in data set [9], 2 µg/mL; in data set [10], 1020 µg/mL (≈ 6.35 mM). The “fold change (FC)” value in data set [14] and in [15] was 4 throughout.

As for `CCCCc1ccc(C(=O)NCCc2c[nH]c3ccccc23)cc1`, the MIC in data set [1] is above 200 µM; in data set [2] it was 4 µg/mL; in data set [3] it was 0.25 µg/mL; in [4], 0.5 µg/mL; in data set [5], 1020 µg/mL (≈ 3.2 mM); in [6] it was 8 µg/mL. The MIC in [7] was above 200 µg/mL; in data set [8], 4 µg/mL; in data set [9], 1 µg/mL; in data set [10], 512 µg/mL (≈ 1.6 mM). Further, the Activity result is “Toxic” in data set [16] and “Non-toxic” in [17]. Also, the “fold change (FC)” value was 2 in [18] and 16 in data set [19].

For the compound `CCCCc1ccc(C(=O)NCCCc2c[nH]c3ccccc23)cc1`, the MIC in data set [1] was above 200 µM; in [2], 4 µg/mL; in data set [3] it was 0.25 µg/mL; in [4] it was 2 µg/mL; in data set [6], 64 µg/mL. Also, the “fold change (FC)” value in data set [20] came out at 4.
